# Source: ChEMBL document CHEMBL2331331 (J Med Chem, 2013)
# The source made the active and inactive calls. The rule behind the calls is not given here.
# How the values were obtained:
# [1] = molecular target: T1, Receptor-type tyrosine-protein kinase FLT3 (Homo sapiens, UniProt P36888); assay: Inhibition of FLT3 in human MV4-11 cells assessed as inhibition of Erk1/2 phosphorylation after 20 hrs by Western blotting analysis; assay type: cell-based
# T1 sequence (P36888 whole entry): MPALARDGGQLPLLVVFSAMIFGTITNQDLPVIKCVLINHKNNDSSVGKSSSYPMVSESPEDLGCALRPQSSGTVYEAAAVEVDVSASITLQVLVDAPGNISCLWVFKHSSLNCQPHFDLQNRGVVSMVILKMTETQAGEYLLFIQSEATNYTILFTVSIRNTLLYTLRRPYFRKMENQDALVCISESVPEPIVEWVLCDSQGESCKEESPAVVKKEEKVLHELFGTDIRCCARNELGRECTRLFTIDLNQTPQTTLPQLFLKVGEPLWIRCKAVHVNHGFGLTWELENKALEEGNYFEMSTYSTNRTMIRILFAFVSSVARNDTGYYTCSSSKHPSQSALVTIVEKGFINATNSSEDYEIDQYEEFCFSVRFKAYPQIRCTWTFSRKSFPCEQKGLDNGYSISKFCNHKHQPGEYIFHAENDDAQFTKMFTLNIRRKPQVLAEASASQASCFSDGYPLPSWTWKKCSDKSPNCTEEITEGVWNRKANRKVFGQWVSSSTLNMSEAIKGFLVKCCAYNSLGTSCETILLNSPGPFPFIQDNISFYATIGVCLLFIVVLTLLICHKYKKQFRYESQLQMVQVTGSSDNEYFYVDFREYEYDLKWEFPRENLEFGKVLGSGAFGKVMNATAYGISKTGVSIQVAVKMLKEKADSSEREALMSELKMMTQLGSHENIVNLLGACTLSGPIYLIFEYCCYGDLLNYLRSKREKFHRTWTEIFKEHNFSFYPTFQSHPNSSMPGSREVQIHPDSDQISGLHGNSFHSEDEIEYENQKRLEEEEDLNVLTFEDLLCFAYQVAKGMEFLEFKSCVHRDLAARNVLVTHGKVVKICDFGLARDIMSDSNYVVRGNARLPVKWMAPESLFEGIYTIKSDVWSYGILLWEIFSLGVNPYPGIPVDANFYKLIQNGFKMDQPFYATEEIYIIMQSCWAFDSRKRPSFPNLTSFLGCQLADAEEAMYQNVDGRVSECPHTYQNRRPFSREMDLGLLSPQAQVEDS
# [2] = tested on: MKN-45; assay: Cytotoxicity against human MKN45 cells assessed as growth inhibition after 72 hrs by MTT assay; conditions: MKN-45, 72 h
# [3] = molecular target: Platelet-derived growth factor receptor alpha (Homo sapiens, UniProt P16234); assay: Inhibition of PDGFRalpha (unknown origin)
# [4] = molecular target: Receptor-type tyrosine-protein kinase FLT3 (Homo sapiens, UniProt P36888, ITD); assay: Binding affinity to FLT3-ITD mutant (unknown origin)
# [5] = molecular target: RAF proto-oncogene serine/threonine-protein kinase (Homo sapiens, UniProt P04049); assay: Inhibition of c-RAF (unknown origin)
# [6] = tested on: MV4-11; assay: Induction of apoptosis in human MV4-11 cells assessed as late apoptotic cells at 0.001 uM after 24 hrs by annexin V-FITC/propidium iodide staining-based FACS flow cytometric analysis (reference value: 4.28%); assay type: functional
# [7] = Apparent half life in Sprague-Dawley rat at 10 mg/kg/day, po; assay type: ADME, organism-based; set-up: route oral; conditions: in vivo, read-out: t1/2(app) (converted)
# [8] = molecular target: Mast/stem cell growth factor receptor Kit (Homo sapiens, UniProt P10721); assay: Inhibition of c-Kit (unknown origin)
# [9] = Cytotoxicity against human SK cells assessed as growth inhibition after 72 hrs by MTT assay
# [10] = molecular target: Cyclin-dependent kinase 2 (Homo sapiens, UniProt P24941); assay: Inhibition of CDK2 (unknown origin)
# [11] = tested on: MDA-MB-468; assay: Cytotoxicity against human MDA-MB-468 cells assessed as growth inhibition after 72 hrs by MTT assay; conditions: MDA-MB-468, 72 h
# [12] = molecular target: Megakaryocyte-associated tyrosine-protein kinase (Homo sapiens, UniProt P42679); assay: Inhibition of CTK (unknown origin)
# [13] = molecular target: Aurora kinase B (Homo sapiens, UniProt Q96GD4); assay: Inhibition of aurora-B (unknown origin)
# [14] = tested on: MV4-11; assay: Induction of apoptosis in human MV4-11 cells assessed as late apoptotic cells at 0.01 uM after 24 hrs by annexin V-FITC/propidium iodide staining-based FACS flow cytometric analysis (reference value: 4.28%); assay type: functional
# [15] = molecular target: Calcium/calmodulin-dependent protein kinase type IV (Homo sapiens, UniProt Q16566); assay: Inhibition of CAMK4 (unknown origin)
# [16] = tested on: DU-145; assay: Cytotoxicity against human DU145 cells assessed as growth inhibition after 72 hrs by MTT assay; conditions: DU-145, 72 h
# [17] = tested on: MV4-11; assay: Induction of apoptosis in human MV4-11 cells assessed as late apoptotic cells at 0.003 uM after 24 hrs by annexin V-FITC/propidium iodide staining-based FACS flow cytometric analysis (reference value: 4.28%); assay type: functional
# [18] = tested on: Mus musculus; assay: Toxicity in NOD-SCID mouse xenografted with FLT3-ITD-positive human MV4-11 cells assessed as body weight loss at 1 to 10 mg/kg/day, po administered 18 days measured every 3 days for 18 days; assay type: organism-based; set-up: route oral; conditions: in vivo, 432 h
# Outline: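 NOD-SCID mice, 5–6 weeks old, received 100 μL of MV4-11 cells sc (1 × 10⁸/mL in serum-free medium). At 300–500 mm³ tumors, mice were grouped (six per group) and gavaged once daily for 18 days at 1, 3 or 10 mg/kg/d. Vehicle was 12.5% castor oil, 12.5% ethanol and 75% water. Body weights were tracked; tumors were measured every 3 d.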
# [19] = tested on: HCT-116; assay: Cytotoxicity against human HCT116 cells assessed as growth inhibition after 72 hrs by MTT assay; conditions: HCT-116, 72 h
# [20] = molecular target: Vascular endothelial growth factor receptor 2 (Danio rerio) (UniProt Q5GIT4); assay: Inhibition of VEGFR2 in transgenic zebrafish embryo assessed as inhibition of intersegmental vessels formation at 5 uM measured 33 hrs post fertilization by fluorescence microscopic analysis
# Outline: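 FLK-1:EGFP transgenic zebrafish embryos, 10 per well, exposed at 28.5 °C from 15 to 31 hpf to compound in fish water at 1.25, 2.5 or 5 μM (diluted from a 10 mmol/L DMSO stock); 0.3% DMSO as vehicle control. Embryos were imaged at 33 hpf, and ISVs above the yolk extension were scored for length. n = 11, mean ± SD, ANOVA.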
# [21] = molecular target: Serine/threonine-protein kinase PLK1 (Homo sapiens, UniProt P53350); assay: Inhibition of PLK1 (unknown origin)
# [22] = tested on: A549; assay: Cytotoxicity against human A549 cells assessed as growth inhibition after 72 hrs by MTT assay; conditions: A549, 72 h
# [23] = molecular target: Myotonin-protein kinase (Homo sapiens, UniProt Q09013); assay: Inhibition of DMPK (unknown origin)
# [24] = tested on: TT; assay: Cytotoxicity against human TT cells assessed as growth inhibition after 72 hrs by MTT assay
# [25] = molecular target: T1, Receptor-type tyrosine-protein kinase FLT3; assay: Inhibition of FLT3 in human MV4-11 cells assessed as inhibition of STAT5 phosphorylation after 20 hrs by Western blotting analysis; assay type: cell-based
# Sequence of Mast/stem cell growth factor receptor Kit (P10721 whole entry): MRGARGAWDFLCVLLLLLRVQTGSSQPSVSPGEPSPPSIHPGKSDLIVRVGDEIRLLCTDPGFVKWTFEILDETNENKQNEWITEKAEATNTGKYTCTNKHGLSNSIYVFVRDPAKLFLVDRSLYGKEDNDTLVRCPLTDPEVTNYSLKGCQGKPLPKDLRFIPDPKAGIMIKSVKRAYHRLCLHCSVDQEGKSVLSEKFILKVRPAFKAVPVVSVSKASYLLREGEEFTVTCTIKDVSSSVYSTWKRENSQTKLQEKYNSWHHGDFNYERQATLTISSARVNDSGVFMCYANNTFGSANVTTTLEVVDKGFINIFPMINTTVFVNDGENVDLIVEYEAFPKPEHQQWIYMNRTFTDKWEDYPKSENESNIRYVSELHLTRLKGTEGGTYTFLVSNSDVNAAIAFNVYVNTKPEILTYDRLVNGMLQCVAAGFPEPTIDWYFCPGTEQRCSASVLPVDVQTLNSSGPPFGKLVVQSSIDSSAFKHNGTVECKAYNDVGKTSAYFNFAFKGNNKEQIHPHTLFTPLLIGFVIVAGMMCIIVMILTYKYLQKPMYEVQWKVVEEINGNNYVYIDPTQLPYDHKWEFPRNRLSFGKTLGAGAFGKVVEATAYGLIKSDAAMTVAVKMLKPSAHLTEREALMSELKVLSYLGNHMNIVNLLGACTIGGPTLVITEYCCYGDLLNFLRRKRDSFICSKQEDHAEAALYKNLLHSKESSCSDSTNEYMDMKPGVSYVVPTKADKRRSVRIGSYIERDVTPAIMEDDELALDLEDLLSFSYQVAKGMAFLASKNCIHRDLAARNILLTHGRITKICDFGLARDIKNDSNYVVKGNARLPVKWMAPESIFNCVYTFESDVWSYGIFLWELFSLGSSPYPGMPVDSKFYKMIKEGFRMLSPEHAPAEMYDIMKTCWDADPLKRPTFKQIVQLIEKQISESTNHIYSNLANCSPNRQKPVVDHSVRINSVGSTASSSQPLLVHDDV
# Sequence of Myotonin-protein kinase (Q09013 whole entry): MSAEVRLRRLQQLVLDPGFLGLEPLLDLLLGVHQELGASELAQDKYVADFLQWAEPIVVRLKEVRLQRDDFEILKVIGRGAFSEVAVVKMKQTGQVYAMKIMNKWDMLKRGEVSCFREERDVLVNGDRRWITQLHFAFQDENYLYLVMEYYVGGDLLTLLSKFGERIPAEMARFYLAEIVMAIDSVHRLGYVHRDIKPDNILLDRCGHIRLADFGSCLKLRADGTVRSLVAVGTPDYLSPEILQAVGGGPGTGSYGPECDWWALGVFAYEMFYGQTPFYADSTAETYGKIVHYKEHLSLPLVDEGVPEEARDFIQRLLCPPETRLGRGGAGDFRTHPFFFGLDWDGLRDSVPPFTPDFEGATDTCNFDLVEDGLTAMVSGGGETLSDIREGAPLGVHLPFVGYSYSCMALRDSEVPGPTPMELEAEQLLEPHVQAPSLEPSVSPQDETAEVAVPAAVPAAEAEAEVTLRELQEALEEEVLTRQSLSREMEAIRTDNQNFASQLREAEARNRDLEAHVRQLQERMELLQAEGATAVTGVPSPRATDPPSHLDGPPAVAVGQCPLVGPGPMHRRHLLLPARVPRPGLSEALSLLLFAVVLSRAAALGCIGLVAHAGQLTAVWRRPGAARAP
# Sequence of Megakaryocyte-associated tyrosine-protein kinase (P42679 whole entry): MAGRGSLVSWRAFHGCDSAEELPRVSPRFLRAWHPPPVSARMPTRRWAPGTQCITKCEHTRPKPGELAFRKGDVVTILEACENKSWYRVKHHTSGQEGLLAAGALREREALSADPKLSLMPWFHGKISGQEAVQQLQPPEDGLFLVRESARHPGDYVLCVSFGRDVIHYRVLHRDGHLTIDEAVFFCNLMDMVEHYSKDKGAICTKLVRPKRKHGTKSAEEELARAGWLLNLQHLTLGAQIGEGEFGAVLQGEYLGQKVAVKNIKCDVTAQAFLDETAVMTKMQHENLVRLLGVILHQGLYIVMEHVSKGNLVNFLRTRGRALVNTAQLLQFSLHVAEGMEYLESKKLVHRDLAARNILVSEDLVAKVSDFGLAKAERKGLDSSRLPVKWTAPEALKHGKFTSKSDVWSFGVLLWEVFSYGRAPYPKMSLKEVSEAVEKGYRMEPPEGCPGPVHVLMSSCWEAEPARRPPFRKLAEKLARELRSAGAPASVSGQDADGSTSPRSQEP
# Sequence of Aurora kinase B (Q96GD4 whole entry): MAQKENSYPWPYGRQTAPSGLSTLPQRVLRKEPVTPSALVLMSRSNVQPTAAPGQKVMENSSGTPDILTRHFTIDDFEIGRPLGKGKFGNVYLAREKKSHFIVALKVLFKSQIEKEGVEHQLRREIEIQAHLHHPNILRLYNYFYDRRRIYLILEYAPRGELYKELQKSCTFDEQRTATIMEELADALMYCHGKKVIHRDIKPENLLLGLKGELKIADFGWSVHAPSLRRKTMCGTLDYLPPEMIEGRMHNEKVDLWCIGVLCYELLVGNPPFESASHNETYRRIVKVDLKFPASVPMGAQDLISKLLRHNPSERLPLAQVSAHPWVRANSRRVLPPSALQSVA
# Sequence of Platelet-derived growth factor receptor alpha (P16234 whole entry): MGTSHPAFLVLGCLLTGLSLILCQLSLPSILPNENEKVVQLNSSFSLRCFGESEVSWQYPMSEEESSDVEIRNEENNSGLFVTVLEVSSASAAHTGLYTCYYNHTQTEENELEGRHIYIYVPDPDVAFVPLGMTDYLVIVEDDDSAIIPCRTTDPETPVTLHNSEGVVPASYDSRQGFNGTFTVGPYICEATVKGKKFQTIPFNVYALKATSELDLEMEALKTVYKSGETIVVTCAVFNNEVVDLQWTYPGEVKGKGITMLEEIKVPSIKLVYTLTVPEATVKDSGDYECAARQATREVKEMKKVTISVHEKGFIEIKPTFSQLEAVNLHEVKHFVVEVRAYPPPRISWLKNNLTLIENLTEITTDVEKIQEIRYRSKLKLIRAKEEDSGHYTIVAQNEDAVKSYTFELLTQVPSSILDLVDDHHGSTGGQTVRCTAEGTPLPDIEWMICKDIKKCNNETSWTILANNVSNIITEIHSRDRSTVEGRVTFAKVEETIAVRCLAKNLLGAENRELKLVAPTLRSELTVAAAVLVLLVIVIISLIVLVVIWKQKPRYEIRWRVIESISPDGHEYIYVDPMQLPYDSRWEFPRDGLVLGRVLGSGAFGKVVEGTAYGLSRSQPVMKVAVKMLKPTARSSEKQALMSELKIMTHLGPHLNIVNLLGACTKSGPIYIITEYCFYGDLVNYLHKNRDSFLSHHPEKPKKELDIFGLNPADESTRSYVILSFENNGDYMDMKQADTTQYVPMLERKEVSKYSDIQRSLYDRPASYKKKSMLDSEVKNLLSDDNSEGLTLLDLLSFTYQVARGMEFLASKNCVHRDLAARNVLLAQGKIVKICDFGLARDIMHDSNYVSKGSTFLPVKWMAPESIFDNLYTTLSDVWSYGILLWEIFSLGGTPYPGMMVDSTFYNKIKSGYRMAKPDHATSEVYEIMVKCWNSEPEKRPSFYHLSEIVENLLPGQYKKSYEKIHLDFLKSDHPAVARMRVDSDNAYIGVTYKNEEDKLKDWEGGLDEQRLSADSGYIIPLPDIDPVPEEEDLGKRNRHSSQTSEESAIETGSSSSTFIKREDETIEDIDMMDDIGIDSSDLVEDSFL
# Sequence of Calcium/calmodulin-dependent protein kinase type IV (Q16566 whole entry): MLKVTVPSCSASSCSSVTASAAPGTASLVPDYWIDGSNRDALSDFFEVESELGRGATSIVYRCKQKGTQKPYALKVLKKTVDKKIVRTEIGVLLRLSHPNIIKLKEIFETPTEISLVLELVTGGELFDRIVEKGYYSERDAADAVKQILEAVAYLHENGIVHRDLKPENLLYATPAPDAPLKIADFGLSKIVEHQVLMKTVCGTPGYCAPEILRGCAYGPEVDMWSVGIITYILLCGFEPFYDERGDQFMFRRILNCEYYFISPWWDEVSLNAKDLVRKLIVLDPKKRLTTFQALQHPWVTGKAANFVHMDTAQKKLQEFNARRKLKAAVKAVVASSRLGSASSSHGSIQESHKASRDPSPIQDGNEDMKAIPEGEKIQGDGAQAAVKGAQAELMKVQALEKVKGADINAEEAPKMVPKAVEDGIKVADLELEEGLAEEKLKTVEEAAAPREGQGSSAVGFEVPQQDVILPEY
# Sequence of Serine/threonine-protein kinase PLK1 (P53350 whole entry): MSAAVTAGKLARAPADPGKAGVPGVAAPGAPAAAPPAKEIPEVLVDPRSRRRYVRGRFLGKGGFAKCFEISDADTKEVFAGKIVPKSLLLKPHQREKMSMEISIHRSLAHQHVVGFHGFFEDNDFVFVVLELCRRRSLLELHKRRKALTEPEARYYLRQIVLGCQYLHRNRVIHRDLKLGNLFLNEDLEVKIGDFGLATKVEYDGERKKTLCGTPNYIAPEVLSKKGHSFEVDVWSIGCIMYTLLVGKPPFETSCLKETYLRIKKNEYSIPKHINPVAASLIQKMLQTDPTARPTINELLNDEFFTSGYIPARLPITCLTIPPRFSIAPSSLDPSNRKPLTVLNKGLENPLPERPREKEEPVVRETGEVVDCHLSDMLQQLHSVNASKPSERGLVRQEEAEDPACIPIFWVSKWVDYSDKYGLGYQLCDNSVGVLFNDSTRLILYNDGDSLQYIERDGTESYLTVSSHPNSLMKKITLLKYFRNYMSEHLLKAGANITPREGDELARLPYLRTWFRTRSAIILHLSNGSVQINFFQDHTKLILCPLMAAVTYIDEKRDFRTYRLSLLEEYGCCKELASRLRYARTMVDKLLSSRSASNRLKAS
smiles,measurement,setting,value
O=C(Nc1ccc(Oc2ncnc3[nH]ncc23)cc1)Nc1ccc(Cl)c(C(F)(F)F)c1,IC50,[1],0.001 µM
same,IC50,[2],8.23 µM
same,IC50,[3],0.223 µM
same,Kd,[4],0.0043 µM
same,IC50,[5],0.072 µM
same,Activity,[6],5.5%
same,half-life,[7],12.6 h
same,IC50,[8],0.507 µM
same,IC50,[9],> 10 µM
same,IC50,[10],> 10 µM
same,IC50,[11],6.68 µM
same,IC50,[12],> 10 µM
same,IC50,[13],> 10 µM
same,Activity,[14],9.64%
same,IC50,[15],> 10 µM
same,IC50,[16],> 10 µM
same,Activity,[17],7.11%
same,Activity,[18],Non-toxic
same,IC50,[19],> 10 µM
same,inhibition,[20],Active
same,IC50,[21],> 10 µM
same,IC50,[22],> 10 µM
same,IC50,[23],> 10 µM
same,IC50,[24],3.42 µM
same,IC50,[25],0.003 µM
